Experimental findings from ChEMBL document CHEMBL4828732, “Synthesis and biological evaluation of selective survivin inhibitors derived from the MX-106 hydroxyquinoline scaffold” (Eur J Med Chem, 2021) are described below.

The nature of data set [1]: Resistance index, ratio of IC50 for antiproliferation activity against human MDA-MB-435/LCC6MDR cells to IC50 for antiproliferation activity against human MDA-MB-435 cells assessed as cell growth inhibition measured after 72 hrs by MTS assay. It is filed as functional.
Data set [2] is described as follows: Metabolic stability of the compound in mouse liver microsomes assessed as half life at 10 uM incubated for 10 mins in presence of NADPH by UPLC-MS analysis. Type of data set: ADME, Microsome.
A short description of data set [3]: Metabolic stability of the compound in rat liver microsomes assessed as half life at 10 uM incubated for 10 mins in presence of NADPH by UPLC-MS analysis. It is filed as ADME, Microsome.
Data set [4] is described as follows: Metabolic stability of the compound in human liver microsomes assessed as half life at 10 uM incubated for 10 mins in presence of NADPH by UPLC-MS analysis. It is filed as ADME, Microsome.
Data set [5] in a line: Metabolic stability of the compound in mouse liver microsomes assessed as clearance at 10 uM incubated for 10 mins in presence of NADPH by UPLC-MS analysis. Type of data set: ADME, Microsome.
Data set [6] is described as follows: Metabolic stability of the compound in rat liver microsomes assessed as clearance at 10 uM incubated for 10 mins in presence of NADPH by UPLC-MS analysis. Type of data set: ADME, Microsome.
Data set [7] has as its system A-375. Put plainly: cells. Conditions: Homo sapiens, A-375, 72 h.
Data set [8] relates to MDA-MB-435. As to the kind of experiment: cells. Conditions: Homo sapiens, MDA-MB-435, 72 h.
In data set [9] the test system is RPMI-7951. As to the kind of experiment: cells. Conditions: Homo sapiens, RPMI-7951, 72 h.
The subject of data set [10] is MDA-MB-453. Put plainly: cells. The following applies: Homo sapiens, MDA-MB-453, 72 h.
Data set [11] relates to SK-BR-3. As to the kind of experiment: cells. The following applies: Homo sapiens, SK-BR-3, 72 h.
Data set [12] concerns MDA-MB-435/LCC6MDR1. As to the kind of experiment: cells. Conditions: Homo sapiens, MDA-MB-435, 72 h.
Data set [13] relates to OVCAR-3. As to the kind of experiment: cells. The following applies: Homo sapiens, OVCAR-3, 72 h.
The subject of data set [14] is OVCAR-8. As to the kind of experiment: cells. Conditions: Homo sapiens, OVCAR-8, 72 h.
Data set [15] is described as follows: Metabolic stability of the compound in human liver microsomes assessed as clearance at 10 uM incubated for 240 mins in presence of NADPH by UPLC-MS analysis. Conditions: 4 h.
Data set [16] deals with A-375. As to the kind of experiment: Downregulation of survivin protein expression in human A-375 cells measured after 24 hrs by Westernblot analysis. It is filed as functional, cell-based. The method, boiled down: (§1)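 A375 cells (2 × 10⁶ per 10-cm dish) attached overnight, then treated 24 h in DMEM with 1, 5 or 10 μM. Lysed in RIPA with protease/phosphatase inhibitors; protein measured by Bradford. 50 μg run on SDS-PAGE, transferred to PVDF, blocked in 5% milk, probed overnight at 4°C for survivin, cleaved PARP, cIAP1, XIAP, Livin, with HRP-GAPDH as loading control; ECL detection.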

Data set [17] relates to A-375. Put plainly: Induction of apoptosis in human A-375 cells assessed as increase in cleaved PARP level after 24 hrs by Western blot analysis. It is filed as functional, cell-based. In outline: as §1
The test system of data set [18] is A-375. As to the kind of experiment: Induction of apoptosis in human A-375 cells assessed as increase in cleaved […] level after 24 hrs by Western blot analysis. It is filed as functional, cell-based.
Data set [19] concerns OVCAR-8. As to the kind of experiment: Downregulation of survivin protein expression in human OVCAR-8 cells measured after 24 hrs by Westernblot analysis. It is filed as functional, cell-based. In outline: (§2)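 Ovarian cancer cells treated 24 h at 2 and 4 μM, or vehicle, in serum-free RPMI 1640. Lysed in RIPA with protease inhibitor; 100 μg protein per lane run on 10% SDS-PAGE, transferred to PVDF, blocked in 5% milk. Probed for survivin, MCL1 and GAPDH; HRP secondary with ECL detection.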

The test system of data set [20] is OVCAR-3. As to the kind of experiment: Downregulation of survivin protein expression in human OVCAR-3 cells measured after 24 hrs by Westernblot analysis. It is filed as functional, cell-based. The method, boiled down:
as §2

The test system of data set [21] is SK-OV-3. As to the kind of experiment: Downregulation of survivin protein expression in human SK-OV-3 cells measured after 24 hrs by Westernblot analysis. Type of data set: functional, cell-based. In outline:
as §2

For data set [22], the system named is A-375. Put plainly: Antitumor activity against human A-375 cells xenografted in NSG mouse assessed as tumor growth inhibition at 20 to 40 mg/kg, ip administrated 3 times a week for 15 days. It is filed as functional, organism-based. Conditions: dose 20-40 mg/kg, time 15.0 day.
The nature of data set [23]: Toxicity in NSG mouse xenografted with human A-375 cells assessed as reduction in body weight at 20 mg/kg, ip administrated 3 times a week for 15 days. It is filed as organism-based. The following applies: in vivo, 360 h, time 15 day.
The nature of data set [24]: Toxicity in NSG mouse xenografted with human A-375 cells assessed as reduction in body weight at 40 mg/kg, ip administrated 3 times a week for 15 days. It is filed as organism-based. Conditions: in vivo, 360 h, time 15 day.
The subject of data set [25] is A-375. Put plainly: Antitumor activity against human A-375 cells xenografted in NSG mouse assessed as reduction in tumor weight at 20 mg/kg, ip administrated 3 times a week for 15 days. It is filed as functional. On the set-up: scale not given: the % may be the effect or the level left. Conditions: time 15 day.
In data set [26] the test system is A-375. As to the kind of experiment: Antitumor activity against human A-375 cells xenografted in NSG mouse assessed as reduction in tumor weight at 40 mg/kg, ip administrated 3 times a week for 15 days. Type of data set: functional. On the set-up: scale not given: the % may be the effect or the level left. Conditions: time 15 day.
The nature of data set [27]: Toxicity in NSG mouse xenografted with human OVCAR-8 cells assessed as reduction in body weight at 20 mg/kg, ip administrated 3 times a week for 15 days. Conditions: in vivo, 360 h, time 15 day. Type of data set: organism-based.
For data set [28], the system named is OVCAR-8. Put plainly: Antitumor activity against luciferase-tagged human OVCAR-8 cells xenografted into left side ovarian bursa of NSG mouse assessed as reduction in number of metastatic tumor in kidney at 20 mg/kg, […] by histological analysis. It is filed as functional, organism-based.
The subject of data set [29] is OVCAR-8. Put plainly: Antitumor activity against luciferase-tagged human OVCAR-8 cells xenografted into left side ovarian bursa of NSG mouse assessed as reduction in number of metastatic tumor in spleen at 20 mg/kg, […] by histological analysis. It is filed as functional, organism-based.
Data set [30] has as its system OVCAR-8. Put plainly: Antitumor activity against luciferase-tagged human OVCAR-8 cells xenografted into left side ovarian bursa of NSG mouse assessed as reduction in number of metastatic tumor in stomach at 20 mg/kg, ip administrated […] by histological analysis. It is filed as functional, organism-based.
Data set [31] concerns OVCAR-8. As to the kind of experiment: Antitumor activity against luciferase-tagged human OVCAR-8 cells xenografted into left side ovarian bursa of NSG mouse assessed as reduction in number of metastatic tumor in intestine at 20 mg/kg, ip administrated 3 times a week for 15 days by histological analysis. It is filed as functional, organism-based. Conditions: time 15.0 day.

Data set [32] relates to OVCAR-8. Conditions: Homo sapiens, dose 20.0 mg/kg, time 15.0 day.
For data set [33], the system named is OVCAR-8. As to the kind of experiment: Antitumor activity against human OVCAR-8 cells xenografted in NSG mouse assessed as tumor weight at 20 mg/kg, ip administrated 3 times a week for 15 days. The following applies: time 15 day.
The test system of data set [34] is OVCAR-8. Put plainly: Antitumor activity against luciferase-tagged human OVCAR-8 cells xenografted into left side ovarian bursa of NSG mouse assessed as reduction in number of metastatic tumor at 20 mg/kg, ip administrated 3 times a week for 15 days by histological analysis. Conditions: time 15.0 day.
In data set [35] the test system is A-375. Put plainly: Downregulation of survivin protein expression in human A-375 cells at 10 uM measured after 24 hrs by Westernblot analysis. Type of data set: functional, cell-based. In outline: as §1

Calls of active or inactive are those of the source. The calls are words filed in the database; no cut-off is given here.

`Oc1c(CN2CCCCC2)cc(Cn2ncc(-c3ccc(Br)cc3)n2)c2cccnc12`: the “Ratio IC50” value in [1] was 0.5. Also, the t1/2 in [2] worked out at 0.7 h; in [3], 1.3 h; in data set [4] it was 1.3 h. For the same compound, the results for the CLH in data set [5], in data set [6] and in data set [15] were 35 µL/min/mg, 18 µL/min/mg and 17.5 µL/min/mg, respectively. In addition, the IC50 amounted to 1000 nM in data set [7]; 2200 nM in [8]; 900 nM in [9]; 1500 nM in data set [10]; 1900 nM in data set [11]; 1200 nM in data set [12]. Moreover, the figures for the 50% inhibitory concentration (IC50) in data set [13] and in [14] were 500 nM and 1700 nM, respectively.

In the case of `Oc1c(CN2CCCC2)cc(Cn2ncc(-c3ccc(Br)cc3)n2)c2cccnc12`, the “Ratio IC50” value in data set [1] is given as 0.2. The Activity entry in data set [16] was “Dose-Dependent Effect”. In addition, the outcome in data set [17] was Active. The t1/2 was 0.8 h in [2], 1 h in data set [3] and 1.9 h in data set [4]. The CLH in data set [5] was found to be 27.8 µL/min/mg; in data set [6], 22.6 µL/min/mg; in data set [15], 12 µL/min/mg. The IC50 is 700 nM in data set [7]; 3100 nM in [8]; 1700 nM in [9]; 3100 nM in data set [10]; 2700 nM in data set [11]; 600 nM in data set [12]. Further, the IC50 in data set [13] worked out at 1000 nM; in data set [14] it was 1700 nM.

With `Oc1c(CN2CCCCC2)cc(Cn2ncc(-c3ccc(C(F)(F)F)cc3)n2)c2cccnc12`, the Activity entry in data set [16] was “Dose-Dependent Effect”; in [22], “Dose-Dependent Effect”; in data set [23], “Non-Toxic”; in data set [24] it was “Non-Toxic”; in data set [25], 32%; in [26], 55%. Besides, the Activity result in data set [27] was “Non-Toxic”. The result in data set [17], in data set [18], in data set [19], in data set [20], in [21] and in data set [28] was Active. Also, the result in [29], in [30] and in data set [34] was Active. Moreover, the t1/2 in data set [3] is 1.6 h; in data set [4], 1.5 h. The CLH in [5] is 21.6 µL/min/mg; in [6], 14.2 µL/min/mg; in [15] it was 15.7 µL/min/mg. Also, the result in [31] was inactive. Further, the inhibition result in data set [32] was “Active”. The tumor weight in data set [33] is 0.11 g.

`CC(C)c1ccc(COCc2cc(-c3cncc4ccccc34)c(O)c3ncccc23)cc1`: the “Ratio IC50” value in data set [1] is on record as 1.6. The t1/2 in [2] came to 1.2 h; in [3], 0.6 h; in data set [4], 1.4 h. Also, the values for the CLH in data set [5], in data set [6] and in data set [15] were 19.9 µL/min/mg, 36.7 µL/min/mg and 16.3 µL/min/mg, respectively. The half-inhibitory concentration (IC50) is 600 nM in data set [7]; 600 nM in data set [8]; 500 nM in data set [9]; 1300 nM in data set [10]; 1500 nM in data set [11]; 1000 nM in data set [12].

Consider `CC(C)c1ccc(COCc2cc(-c3ccccc3)c(O)c3ncccc23)cc1`, for which the “Ratio IC50” value in [1] was 2.6. Also, the result in data set [35] was inactive. In data set [17], the outcome was Active. In addition, the t1/2 in data set [3] turned out to be 2.5 h. The CLH in data set [5] came out at 5.5 µL/min/mg; in [6], 9.2 µL/min/mg; in data set [15], 3.2 µL/min/mg. Moreover, the IC50 in data set [7] amounted to 500 nM; in data set [8], 500 nM; in data set [9], 700 nM; in data set [10] it was 500 nM; in data set [11], 800 nM; in data set [12], 1400 nM. The IC50 in [13] came to 1300 nM; in [14], 2600 nM.

`Oc1c(CN2CCCC2)cc(Cn2ncc(-c3cccc(Br)c3)n2)c2cccnc12`: the “Ratio IC50” value in data set [1] is given as 0.4. In addition, the result in data set [19], in data set [20] and in data set [21] was Active. In addition, the values for the t1/2 in data set [2], in data set [3] and in data set [4] were 1 h, 0.9 h and 2.3 h, respectively. Also, the CLH in [5] was determined as 24.3 µL/min/mg; in [6], 24.8 µL/min/mg; in data set [15] it was 10 µL/min/mg. Further, the IC50 is 600 nM in [7]; 2600 nM in [8]; 600 nM in data set [9]; 2800 nM in data set [10]; 2700 nM in [11]; 900 nM in data set [12]. Also, the values for the IC50 in data set [13] and in data set [14] were 800 nM and 1300 nM, respectively.
